Activity data for 2 molecules are collected here from ChEMBL document CHEMBL1140207, “A small molecule inhibitor, 1,2,4,5-benzenetetraamine tetrahydrochloride, targeting the y397 site of focal adhesion kinase decreases tumor growth” (J Med Chem, 2008).

Active and inactive are the calls of the source. The rule behind the calls is not given here.

Test [1] relates to BT-474. Nature of the test: Induction of apoptosis in human BT474 cells at 20 uM after 24 hrs by […] staining. In kind it is functional. In outline:
(§1)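 BT474 cells treated 24 h at various doses; apoptotic nuclei scored by Hoechst staining; means ± SD of four independent experiments versus untreated cells.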

Test [2] concerns BT-474. Nature of the test: Induction of apoptosis in human BT474 cells assessed as presence of apoptotic nuclei at 20 uM after 24 hrs by […] staining. In kind it is functional, cell-based. In outline: as §1
For test [3], the target named is Focal adhesion kinase 1 (Homo sapiens) (UniProt Q05397). Nature of the test: Inhibition of FAK-Y397 phosphorylation in human BT474 cells at 100 uM by Western blotting. In kind it is cell-based. The settings on record: BT-474, TDE = time-dependent effect. In outline:
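BT474 cells given 100 μM for 1–24 h; Y397-FAK and total FAK normalized to β-actin by densitometry, expressed relative to untreated; three independent experiments, mean ± SE.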
For orientation: In western blotting, separated proteins are transferred to a membrane and probed.

Test [4] has as its system BT-474. Nature of the test: Effect on human BT474 cell survival assessed as cell detachment at 10 uM after 24 hrs by hemocytometer. It is filed as functional. In outline: (§2)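 BT474 cells treated at a range of doses; detached cells counted on a hemacytometer; means ± standard errors of three independent experiments, versus untreated cells.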
Test [5] has as its system BT-474. Nature of the test: Induction of apoptosis in human BT474 cells at 10 uM after 24 hrs by […] staining. It is filed as functional. In outline:
as §1

For test [6], the system named is BT-474. Nature of the test: Inhibition of human BT474 cells adhesion on collagen coated plates at 100 uM after 3 hrs by crystal violet staining.
Test [7] concerns the target Focal adhesion kinase 1 (Homo sapiens) (UniProt Q05397). Nature of the test: Inhibition of total FAK phosphorylation in human BT474 cells at 100 uM by Western blotting. It is filed as cell-based. The settings on record: BT-474, TDE = time-dependent effect. In outline: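 BT474 lysates immunoprecipitated with FAK antibody, blotted with phosphotyrosine antibody, then stripped and reprobed for FAK.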

Test [8] concerns BT-474. In words: Effect on human BT474 cell survival assessed as cell detachment at 50 uM after 24 hrs by hemocytometer. It is filed as functional. In outline:
as §2

The test system of test [9] is BT-474. Nature of the test: Induction of apoptosis in human BT474 cells assessed as cleavage of 89 kDa PARP at 1 uM after 24 hrs by Western blotting. In kind it is functional, cell-based. In outline: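 BT474 cells treated at various doses; lysates immunoblotted with PARP antibody, scoring cleaved 89 kDa fragment.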
Another test has as its system C8161. Nature of the test: Cytotoxicity against human C8161 cells assessed as decrease in cell viability at 100 uM after 24 hrs by MTT assay. It is filed as functional, cell-based. In outline: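 Cells from breast cancer and melanoma lines were exposed to compound for 24 h and viability was read by MTT assay. A reference FAK inhibitor served as the control.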

Focal adhesion kinase 1 (Homo sapiens), sequence (Q05397 2-1052 limits assumed): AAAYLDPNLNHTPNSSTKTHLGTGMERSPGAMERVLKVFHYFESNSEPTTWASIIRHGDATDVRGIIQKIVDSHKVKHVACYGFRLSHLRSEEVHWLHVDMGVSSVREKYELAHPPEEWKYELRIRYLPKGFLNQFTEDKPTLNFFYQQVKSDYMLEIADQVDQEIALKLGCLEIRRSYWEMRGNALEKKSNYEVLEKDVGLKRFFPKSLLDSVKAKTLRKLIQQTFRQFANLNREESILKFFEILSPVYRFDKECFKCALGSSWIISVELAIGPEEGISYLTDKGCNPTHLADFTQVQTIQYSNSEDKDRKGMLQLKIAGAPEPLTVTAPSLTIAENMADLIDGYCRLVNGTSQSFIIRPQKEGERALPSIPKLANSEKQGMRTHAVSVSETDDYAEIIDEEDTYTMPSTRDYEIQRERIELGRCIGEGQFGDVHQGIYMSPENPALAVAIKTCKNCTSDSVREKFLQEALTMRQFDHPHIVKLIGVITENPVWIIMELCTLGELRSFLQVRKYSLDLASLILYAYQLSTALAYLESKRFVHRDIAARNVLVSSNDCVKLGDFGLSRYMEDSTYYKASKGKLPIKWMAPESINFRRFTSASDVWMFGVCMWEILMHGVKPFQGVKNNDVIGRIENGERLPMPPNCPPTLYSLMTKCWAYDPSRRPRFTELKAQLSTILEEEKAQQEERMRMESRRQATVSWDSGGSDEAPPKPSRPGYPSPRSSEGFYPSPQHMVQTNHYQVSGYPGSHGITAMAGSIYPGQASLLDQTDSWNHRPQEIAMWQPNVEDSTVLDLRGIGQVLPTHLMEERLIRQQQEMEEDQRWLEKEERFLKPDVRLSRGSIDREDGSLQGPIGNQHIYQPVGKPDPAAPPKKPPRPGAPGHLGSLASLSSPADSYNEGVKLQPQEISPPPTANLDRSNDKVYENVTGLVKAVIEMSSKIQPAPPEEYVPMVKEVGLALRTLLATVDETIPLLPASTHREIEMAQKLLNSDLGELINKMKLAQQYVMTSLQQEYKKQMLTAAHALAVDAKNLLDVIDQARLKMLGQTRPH

Turning to `CNC(=O)c1ccccc1Nc1nc(Nc2ccc(N3CCOCC3)cc2OC)ncc1Cl`, the Activity is 69% in the test on BT-474 [1]; “tde” in test [3]; 30% in the test with BT-474 [4]; 35% in the test on BT-474 [5]; “tde” in test [7]; >80% in the test with BT-474 [8]. The result in the test on BT-474 [2], with BT-474 [6] and in the test with BT-474 [9] was Active.

For the molecule `O=S1(=O)N2CN3CCN(C2)CN1C3`, in the test with C8161, the outcome was Active.
